Calls of active or inactive are those of the source. No cut-off for these calls is given here.
What was measured:
Nucleic Acid [1] = experiment: Thermal stability of c-MYC G-quadruplex DNA assessed as change in melting temperature at DNA:compound ratio 1:1 by spectropolarimeter analysis; assay type: nucleic-acid assay
How it was run: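 c-MYC G-quadruplex at 5 μM in 50 mM Tris-HCl pH 7.4, held 10 min at 25 °C, heated 10 min at 95 °C and air-cooled over ~30 min. Compound then added at 1 equivalent. Melting followed by CD spectropolarimetry; ΔTm = Tm with compound minus Tm of control.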

HCT-116 [2] = experiment: Cytotoxicity against human HCT116 cells after 96 hrs by MTS assay; assay type: functional, cell-based; details: HCT-116, 96 h
How it was run: (§1)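 MTS viability after 96 h exposure. HCT-116 grown in DMEM, Raji in RPMI-1640, each with 10% FBS and penicillin/streptomycin at 37 °C, 5% CO2, kept in exponential growth. Compound spanned a 5–6 log range in 0.5 log steps. IC50 from non-linear regression; biological triplicates.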

Raji = experiment: Cytotoxicity against human Raji cells after 96 hrs by MTS assay; assay type: functional, cell-based; how it was run: as §1
CA46 = experiment: Cytotoxicity against human CA46 cells after 24 hrs by MTS assay; assay type: functional, cell-based; details: CA46, 24 h
Nucleic Acid [3] = experiment: Binding affinity to HIF1alpha G-quadruplex DNA at 2 uM after 48 hrs by competition dialysis method; assay type: nucleic-acid assay
How it was run: (§2)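 DNA at 75 μM in 50 mM Tris-HCl with 25 mM KCl. Duplexes annealed by heating to 95 °C then slow cooling at 1 °C/min. G-quadruplexes formed by 95 °C for 10 min with rapid air cooling, topology checked by CD. Dialysed 48 h in a cold room against BPES with 25 mM KCl and 2 μM compound. Bound compound measured by UV absorbance against a standard curve, expressed per binding site. Run in duplicate.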

Nucleic Acid [4] = experiment: Binding affinity to hTERT G-quadruplex DNA at 2 uM after 48 hrs by competition dialysis method; assay type: nucleic-acid assay; how it was run: as §2
Nucleic Acid [5] = experiment: Binding affinity to PDGFRbeta G-quadruplex DNA at 2 uM after 48 hrs by competition dialysis method; assay type: nucleic-acid assay; how it was run: as §2
Nucleic Acid [6] = experiment: Binding affinity to dGdC DNA at 2 uM after 48 hrs by competition dialysis method; assay type: nucleic-acid assay; how it was run: as §2
Nucleic Acid [7] = experiment: Binding affinity to dAdT DNA at 2 uM after 48 hrs by competition dialysis method; assay type: nucleic-acid assay; how it was run: as §2
Nucleic Acid [8] = experiment: Binding affinity to c-MYC G-quadruplex DNA in human HCT116 cells assessed as decrease in c-MYC mRNA expression at 31 uM at 6 hrs by RT-PCR analysis; assay type: cell-based; details: HCT-116
Nucleic Acid [9] = experiment: Binding affinity to c-MYC G-quadruplex DNA in human HCT116 cells assessed as decrease in c-MYC mRNA expression at 31 uM at 48 hrs by RT-PCR analysis; assay type: cell-based; details: HCT-116
Nucleic Acid [10] = experiment: Binding affinity to HIF1alpha G-quadruplex DNA in human HCT116 cells assessed as change in HIF1alpha mRNA expression at 23 uM up to 48 hrs by RT-PCR analysis; assay type: cell-based; details: HCT-116
Nucleic Acid [11] = experiment: Binding affinity to HIF1alpha G-quadruplex DNA in human HCT116 cells assessed as change in HIF1alpha mRNA expression at 31 uM up to 48 hrs by RT-PCR analysis; assay type: cell-based; details: HCT-116
Nucleic Acid [12] = experiment: Binding affinity to hTERT G-quadruplex DNA in human HCT116 cells assessed as downregulation of hTERT mRNA expression at 31 uM at 6 hrs by RT-PCR analysis; assay type: cell-based; details: HCT-116
Nucleic Acid [13] = experiment: Binding affinity to hTERT G-quadruplex DNA in human HCT116 cells assessed as downregulation of hTERT mRNA expression at 31 uM at 24 hrs by RT-PCR analysis; assay type: cell-based; details: HCT-116
Nucleic Acid [14] = experiment: Binding affinity to hTERT G-quadruplex DNA in human HCT116 cells assessed as downregulation of hTERT mRNA expression at 31 uM at 48 hrs by RT-PCR analysis; assay type: cell-based; details: HCT-116
Nucleic Acid [15] = experiment: Binding affinity to PDGFRbeta G-quadruplex DNA in human HCT116 cells assessed as downregulation of PDGFRbeta mRNA expression at 31 uM at 6 hrs by RT-PCR analysis; assay type: cell-based; details: HCT-116
Nucleic Acid [16] = experiment: Binding affinity to PDGFRbeta G-quadruplex DNA in human HCT116 cells assessed as downregulation of PDGFRbeta mRNA expression at 31 uM at 24 hrs by RT-PCR analysis; assay type: cell-based; details: HCT-116
Nucleic Acid [17] = experiment: Binding affinity to PDGFRbeta G-quadruplex DNA in human HCT116 cells assessed as downregulation of PDGFRbeta mRNA expression at 31 uM at 48 hrs by RT-PCR analysis; assay type: cell-based; details: HCT-116
HCT-116 [18] = experiment: Increase in VEGFA G-quadruplex DNA expression in human HCT116 cells by qPCR analysis; assay type: functional, cell-based
Nucleic Acid [19] = experiment: Decrease of c-MYC G-quadruplex DNA-mediated c-MYC expression in exon1 in human CA46 cells at 2.8 uM at 24 hrs by exon-specific assay; assay type: cell-based
Nucleic Acid [20] = experiment: Decrease of c-MYC G-quadruplex DNA-mediated c-MYC expression in exon1 in human CA46 cells at 2.8 uM at 48 hrs by exon-specific assay; assay type: cell-based
Nucleic Acid [21] = experiment: Decrease of c-MYC G-quadruplex DNA-mediated c-MYC expression in exon1 in human CA46 cells at 2.8 uM at 6 hrs by exon-specific assay; assay type: cell-based
HCT-116 [22] = experiment: Cytotoxicity against human HCT116 cells after 24 hrs by MTS assay; assay type: functional, cell-based; details: HCT-116, 24 h
Nucleic Acid [23] = experiment: Binding affinity to c-MYC G-quadruplex DNA at 2 uM after 48 hrs by competition dialysis method; assay type: nucleic-acid assay; how it was run: as §2
Nucleic Acid [24] = experiment: Binding affinity to c-MYC G-quadruplex DNA in human HCT116 cells assessed as decrease in c-MYC mRNA expression at 23 uM from 6 to 48 hrs by RT-PCR analysis; assay type: cell-based; details: HCT-116
Nucleic Acid [25] = experiment: Binding affinity to hTERT G-quadruplex DNA in human HCT116 cells assessed as downregulation of hTERT mRNA expression at 23 uM by RT-PCR analysis; assay type: cell-based; details: HCT-116, TDE = time-dependent effect
Nucleic Acid [26] = experiment: Binding affinity to PDGFRbeta G-quadruplex DNA in human HCT116 cells assessed as change in PDGFRbeta mRNA expression at 23 uM up to 48 hrs by RT-PCR analysis; assay type: cell-based; details: HCT-116
Nucleic Acid [27] = experiment: Binding affinity to VEGFA G-quadruplex DNA in human HCT116 cells assessed as change in VEGFA mRNA expression at 23 uM up to 48 hrs by RT-PCR analysis; assay type: cell-based; details: HCT-116
Nucleic Acid [28] = experiment: Decrease of c-MYC G-quadruplex DNA-mediated c-MYC expression in exon1 in human CA46 cells at 19.4 uM at 24 hrs by exon-specific assay; assay type: cell-based
Nucleic Acid [29] = experiment: Decrease of c-MYC G-quadruplex DNA-mediated c-MYC expression in exon1 in human CA46 cells at 19.4 uM at 48 hrs by exon-specific assay; assay type: cell-based
Nucleic Acid [30] = experiment: Decrease of c-MYC G-quadruplex DNA-mediated c-MYC expression in exon1 in human CA46 cells at 19.4 uM at 6 hrs by exon-specific assay; assay type: cell-based

OCCCN1CCN(c2c3ccccc3nc3c2[nH]c2ccccc23)CC1
ΔTm (Nucleic Acid [1]): 1.3 °C
IC50 (HCT-116 [2]): 2.4 µM
IC50 (Raji): > 100 µM

CN(C)CCN1CCN(c2c3cc(-c4ccc(F)c(F)c4)ccc3nc3c2[nH]c2ccccc23)CC1
ΔTm (Nucleic Acid [1]): 6.5 °C
IC50 (HCT-116 [2]): 3.7 µM
IC50 (Raji): 5.8 µM

COCCCN1CCN(c2c3ccccc3nc3c2[nH]c2ccccc23)CC1
ΔTm (Nucleic Acid [1]): 6.3 °C
IC50 (HCT-116 [2]): 6.3 µM
IC50 (Raji): 21.3 µM

c1ccc2c(-c3ccc(CCN4CCOCC4)cc3)c3[nH]c4ccccc4c3nc2c1
ΔTm (Nucleic Acid [1]): 1.9 °C
IC50 (HCT-116 [2]): > 100 µM
IC50 (Raji): > 100 µM

CN(C)CCCn1c2ccccc2c2nc3ccccc3c(N3CCN(C)CC3)c21
ΔTm (Nucleic Acid [1]): 2.8 °C
IC50 (HCT-116 [2]): 2.98 µM
IC50 (Raji): 7.03 µM

CCN(CC)CCN1CCN(c2c3ccccc3nc3c2[nH]c2ccccc23)CC1
ΔTm (Nucleic Acid [1]): 10.3 °C
IC50 (HCT-116 [2]): 3.4 µM
IC50 (Raji): 26 µM

CN1CCN(c2c3ccccc3nc3c2[nH]c2ccccc23)CC1
ΔTm (Nucleic Acid [1]): 3 °C
IC50 (HCT-116 [2]): 3.5 µM
IC50 (Raji): 5.44 µM

CN(C)CCN1CCN(c2c3cc(-c4ccc(CCN5CCOCC5)cc4)ccc3nc3c2[nH]c2ccccc23)CC1
ΔTm (Nucleic Acid [1]): 13.1 °C
IC50 (HCT-116 [2]): 3.8 µM
IC50 (Raji): 10.8 µM

c1ccc2c(N3CCN(CCN4CCOCC4)CC3)c3[nH]c4ccccc4c3nc2c1
ΔTm (Nucleic Acid [1]): 5.9 °C
IC50 (HCT-116 [2]): 9.1 µM
IC50 (Raji): 52.9 µM

c1ccc2c(N3CCNCC3)c3[nH]c4ccccc4c3nc2c1
ΔTm (Nucleic Acid [1]): 6.7 °C
IC50 (HCT-116 [2]): 4.3 µM
IC50 (Raji): 33.9 µM

c1ccc2c(N3CCN(CCN4CCCCC4)CC3)c3[nH]c4ccccc4c3nc2c1
ΔTm (Nucleic Acid [1]): 8.8 °C
IC50 (HCT-116 [2]): 0.5 µM
IC50 (Raji): 56.1 µM

CN(C)CCN1CCN(c2c3cc(-c4ccncc4)ccc3nc3c2[nH]c2ccccc23)CC1
ΔTm (Nucleic Acid [1]): 8.6 °C
IC50 (HCT-116 [2]): 20.9 µM
IC50 (Raji): 45 µM

CN(C)CCCN1CCN(c2c3ccccc3nc3c2[nH]c2ccccc23)CC1
ΔTm (Nucleic Acid [1]): 11.4 °C
IC50 (HCT-116 [2]): 0.9 µM
IC50 (Raji): 11.8 µM

CCN(CC)CCNc1c2ccccc2nc2c1[nH]c1ccccc12
ΔTm (Nucleic Acid [1]): 5.2 °C
IC50 (HCT-116 [2]): 0.11 µM
IC50 (Raji): 0.7 µM
IC50 (CA46): 10 µM

CN(C)CCCn1c2ccccc2c2nc3ccccc3c(N3CCN(CCN(C)C)CC3)c21
ΔTm (Nucleic Acid [1]): 16.5 °C
IC50 (HCT-116 [2]): 3.4 µM
IC50 (Raji): 3.1 µM
Activity (Nucleic Acid [3]): Active
Activity (Nucleic Acid [4]): Active
Activity (Nucleic Acid [5]): Active
Activity (Nucleic Acid [6]): Active
Activity (Nucleic Acid [7]): Active
Activity (Nucleic Acid [8]): Active
Activity (Nucleic Acid [9]): inactive
Activity (Nucleic Acid [10]): inactive
Activity (Nucleic Acid [11]): inactive
Activity (Nucleic Acid [12]): Active
Activity (Nucleic Acid [13]): Active
Activity (Nucleic Acid [14]): inactive
Activity (Nucleic Acid [15]): Active
Activity (Nucleic Acid [16]): Active
Activity (Nucleic Acid [17]): inactive
Activity (HCT-116 [18]): Active
Activity (Nucleic Acid [19]): inactive
Activity (Nucleic Acid [20]): inactive
Activity (Nucleic Acid [21]): inactive
IC50 (HCT-116 [22]): 31 µM
IC50 (CA46): 2.8 µM

CN(C)CCN1CCN(c2c3ccccc3nc3c2[nH]c2ccccc23)CC1
ΔTm (Nucleic Acid [1]): 6.7 °C
IC50 (HCT-116 [2]): 0.97 µM
IC50 (Raji): 2.33 µM
Activity (Nucleic Acid [23]): Active
Activity (Nucleic Acid [6]): Active
Activity (Nucleic Acid [7]): Active
Activity (Nucleic Acid [24]): Active
Activity (Nucleic Acid [10]): inactive
Activity (Nucleic Acid [11]): inactive
Activity (Nucleic Acid [25]): tde
Activity (Nucleic Acid [26]): Active
Activity (Nucleic Acid [27]): Active
Activity (Nucleic Acid [28]): inactive
Activity (Nucleic Acid [29]): inactive
Activity (Nucleic Acid [30]): inactive
IC50 (HCT-116 [22]): 23 µM
IC50 (CA46): 19.4 µM

Source: ChEMBL document CHEMBL2176952, “Anticancer activity and cellular repression of c-MYC by the G-quadruplex-stabilizing 11-piperazinylquindoline is not dependent on direct targeting of the G-quadruplex in the c-MYC promoter” (J Med Chem, 2012)
